Our source for the inhibition, Activity and IC50 values is ChEMBL document CHEMBL1833937, “Structure-based design of pseudopeptidic inhibitors for SIRT1 and SIRT2” (J Med Chem, 2011).

Data set [1] addresses Histone deacetylase (Homo sapiens) (UniProt Q13547+O15379+Q9UBN7+Q92769+Q9UQL6+Q8WUI4+Q9BY41+Q96DB2+P56524+Q9UKV0+Q969S8). The experiment in a line: Inhibition of HDAC in human HeLa nuclear extract at 200 uM after 1 hr by Fluor de Lys-based fluorescence assay. In kind it is protein assay. The procedure, abridged: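 HeLa nuclear extract as HDAC source, 50 μM acetylated Fluor de Lys HDAC substrate, compounds 200 μM in HDAC assay buffer; substrate addition starts reaction, 1 h at 37 °C. Developer plus […], 15 min at 25 °C; fluorescence ex 355/em 460 nm. Run twice; means and standard deviations.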

Data set [2] addresses T1, NAD-dependent protein deacetylase sirtuin-1 (Homo sapiens) (UniProt Q96EB6).
T1 sequence (whole entry): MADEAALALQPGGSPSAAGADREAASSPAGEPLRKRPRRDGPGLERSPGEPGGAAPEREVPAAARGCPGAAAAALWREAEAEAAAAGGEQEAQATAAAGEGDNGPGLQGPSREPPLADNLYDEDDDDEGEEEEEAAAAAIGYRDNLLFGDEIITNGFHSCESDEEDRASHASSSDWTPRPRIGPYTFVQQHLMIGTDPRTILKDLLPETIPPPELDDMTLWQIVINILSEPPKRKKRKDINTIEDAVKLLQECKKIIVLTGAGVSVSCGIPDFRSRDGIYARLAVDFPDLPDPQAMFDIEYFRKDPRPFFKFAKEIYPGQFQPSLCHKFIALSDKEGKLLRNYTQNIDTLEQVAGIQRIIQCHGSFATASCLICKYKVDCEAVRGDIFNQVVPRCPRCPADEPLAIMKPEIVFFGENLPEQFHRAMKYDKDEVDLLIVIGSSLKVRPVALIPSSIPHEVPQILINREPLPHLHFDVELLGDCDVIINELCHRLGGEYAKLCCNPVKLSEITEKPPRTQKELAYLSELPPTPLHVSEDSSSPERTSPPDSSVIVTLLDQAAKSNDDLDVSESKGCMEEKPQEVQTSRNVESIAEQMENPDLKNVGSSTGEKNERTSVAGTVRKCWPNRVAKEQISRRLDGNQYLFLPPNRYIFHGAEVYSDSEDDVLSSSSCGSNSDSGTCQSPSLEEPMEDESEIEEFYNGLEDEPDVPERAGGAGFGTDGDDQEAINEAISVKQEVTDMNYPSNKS
The experiment in a line: Inhibition of human SIRT1 in SH-SY5Y cells assessed as increase in p53 acetylation level at 100 uM after 5 hrs by Western blot analysis in presence of etoposide-induced DNA damage. In kind it is cell-based. The gist of the method: (§1)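 Cells seeded at 10^5 per well and treated 24 h later with compound plus etoposide together for 5 h. Lysates (M-PER) cleared 16000g 20 min, equal protein on 4–12% SDS-PAGE, blotted to nitrocellulose, probed with rabbit monoclonal anti-acetyl-p53 (K382), actin as loading control, HRP secondary and chemiluminescence.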
Background: In western blotting, separated proteins are transferred to a membrane and probed.

The target of data set [3] is T1, NAD-dependent protein deacetylase sirtuin-1 (Homo sapiens). The experiment in a line: Inhibition of human SIRT1 in SH-SY5Y cells assessed as increase in p53 acetylation level at 10 uM after 5 hrs by Western blot analysis in presence of etoposide-induced DNA damage. Type of data set: cell-based. The procedure, abridged: as §1
The target of data set [4] is T2, NAD-dependent protein deacetylase sirtuin-2 (Homo sapiens, UniProt Q8IXJ6).
T2 sequence (Q8IXJ6 whole entry): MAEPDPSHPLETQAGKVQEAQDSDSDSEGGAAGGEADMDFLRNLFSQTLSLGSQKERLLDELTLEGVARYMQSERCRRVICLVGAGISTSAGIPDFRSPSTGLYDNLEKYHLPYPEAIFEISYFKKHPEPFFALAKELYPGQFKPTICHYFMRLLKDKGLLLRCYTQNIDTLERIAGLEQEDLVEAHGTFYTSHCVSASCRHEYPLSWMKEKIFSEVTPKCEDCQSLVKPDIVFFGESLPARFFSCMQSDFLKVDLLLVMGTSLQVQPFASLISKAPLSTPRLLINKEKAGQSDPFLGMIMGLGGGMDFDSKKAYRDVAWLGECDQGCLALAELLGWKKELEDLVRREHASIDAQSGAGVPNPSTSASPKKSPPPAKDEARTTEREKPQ
The experiment in a line: Inhibition of recombinant GST-tagged SIRT2 after 1 hr by Fluor de Lys-based fluorescence assay. The procedure, abridged:
(§2)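 Fluor de Lys deacetylation: GST-SIRT1 with KI177 substrate at 40 μM or GST-SIRT2 with KI179 substrate at 138 μM (70% of Km; Km 58 and 198 μM), 500 μM NAD+, assay buffer with 1 mg/mL BSA, DMSO 2.5 μL per 50 μL. Substrate, NAD+ and compound preincubated 5 min rt; enzyme starts reaction, 1 h 37 °C. Developer plus 2 mM nicotinamide, 45 min 37 °C; ex 355/em 460 nm. IC50 from 9-point dose-response (0.0001–2000 μM), at least three repeats.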

Data set [5] addresses T3, NAD-dependent protein deacetylase sirtuin-1 (Homo sapiens, UniProt Q96EB6).
T3 sequence (Q96EB6 whole entry): T1 sequence (whole entry)
The experiment in a line: Inhibition of recombinant GST-tagged SIRT1 after 1 hr by Fluor de Lys-based fluorescence assay. The gist of the method:
as §2

Data set [6] has as its system SH-SY5Y. The experiment in a line: Cytotoxicity against human SH-SY5Y cells at 100 uM by LDH assay. Type of data set: functional, cell-based. The procedure, abridged:
(§3)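 After plating at 10^5 cells/well and 24 h attachment, cells exposed 5 h to compound together with etoposide; cytotoxicity read as lactate dehydrogenase released into culture medium by a commercial LDH kit.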

Data set [7] has as its system SH-SY5Y. The experiment in a line: Cytotoxicity against human SH-SY5Y cells at 10 uM by LDH assay. In kind it is functional, cell-based. The procedure, abridged:
as §3

The target in data set [8] is T1, NAD-dependent protein deacetylase sirtuin-1 (Homo sapiens). The experiment in a line: Inhibition of recombinant GST-tagged SIRT1 at 200 uM after 1 hr by Fluor de Lys-based fluorescence assay. The gist of the method:
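Single-point Fluor de Lys test at 200 μM: GST-SIRT1 (40 μM KI177 substrate) or GST-SIRT2 (138 μM KI179 substrate), 500 μM NAD+, BSA-supplemented buffer, 5 min rt preincubation, enzyme-started 1 h at 37 °C. Developer with 2 mM nicotinamide 45 min 37 °C; fluorescence ex 355/em 460 nm. Percent inhibition ± standard deviation.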

A short description of data set [9]: Cytotoxicity against human ARPE19 cells at 10 uM by LDH assay. Type of data set: cell-based. As to conditions: arpe-19, 10 µM. The gist of the method: as §3
Data set [10] is described as follows: Cytotoxicity against human astrocytes at 10 uM by LDH assay. Type of data set: cell-based. The conditions noted are these: astrocyte. The gist of the method:
as §3

The target of data set [11] is T1, NAD-dependent protein deacetylase sirtuin-1 (Homo sapiens). The experiment in a line: Inhibition of human SIRT1 in ARPE19 cells assessed as increase in p53 acetylation level at 10 uM after 5 hrs by Western blot analysis in presence of etoposide-induced DNA damage. In kind it is cell-based. The procedure, abridged: as §1
The target is the same in data set [12]. The experiment in a line: Inhibition of human SIRT1 in human astrocytes assessed as increase in p53 acetylation level at 10 uM after 5 hrs by Western blot analysis in presence of etoposide-induced DNA damage. In kind it is cell-based. The gist of the method: as §1

Calls of active or inactive are those of the source. The calls are words filed in the database; no cut-off is given here. Where a SMILES comes first, the peptide text is derived from it. [ ]: non-standard residue; d: D form. Lys(Thioacetyl) = CC(=S)NCCCC[C@H](N)C(=O)O

What is called inhibition is the share of the control response that was lost under treatment. In general, IC50 refers to the concentration needed to halve the response being measured. The compound `CC(=S)NCCCC[C@H](NC(=O)[C@@H]1CCCN(C(=O)OC(C)(C)C)C1)C(=O)N[C@@H](C)C(=O)O` yielded an inhibition in [1] of 23.7%. For the same compound, the result in data set [2] and in data set [3] was Active. Besides, the IC50 in data set [4] was determined as 13 µM; in data set [5] it was 0.97 µM. Further, the outcome with SH-SY5Y [6] and in the data set with SH-SY5Y [7] was inactive.

`CC(=S)NCCCC[C@H](NC(=O)OCc1ccccc1)C(=O)N[C@@H](C)C(=O)O` registered an inhibition in [1] of 3.9%. For the same compound, in [3], the result was Active. The IC50 stood at 17 µM in data set [4] and 1.3 µM in [5]. Moreover, the result in the data set on SH-SY5Y [7] was inactive.

Turning to `CC(=S)NCCCC[C@H](NC(=O)[C@H](C)NC(=O)OC(C)(C)C)C(=O)N[C@@H](C)C(=O)O`, in [1], the inhibition was 10.1%. The values for the IC50 in data set [4] and in data set [5] were 6.5 µM and 0.77 µM, respectively.

Regarding `CC(=S)NCCCC[C@H](NC(=O)OCc1ccccc1)C(=O)NC1CCCCC1`, the inhibition in data set [1] is 75.4%. Also, in data set [5], the IC50 amounted to 23 µM.

As to `CNC(=O)[C@H](C)NC(=O)[C@H](CCCCNC(C)=S)NC(=O)[C@H](C)NC(C)=O`, the IC50 in data set [4] came out at 2.9 µM; in data set [5], 0.4 µM.

Compound `CC(=S)NCCCC[C@H](NC(=O)[C@H](N)Cc1ccccc1)C(=O)N[C@@H](C)C(=O)O` returned an inhibition in [1] of 7.6%. For the same compound, the IC50 in data set [5] came to 18 µM.

`CC(=S)NCCCC[C@H](NC(=O)OCc1ccccc1)C(=O)Nc1ccccc1F` gave an inhibition in data set [1] of 1.4%. Further, the IC50 was found to be 16 µM in [4] and 7.4 µM in data set [5].

`CC(=S)NCCCC[C@H](NC(=O)CCc1ccccc1)C(=O)N[C@@H](C)C(=O)O`: in [1], the inhibition came out at 8.5%. The IC50 is 56 µM in data set [4] and 0.99 µM in [5].

In the case of `CC(=S)NCCCC[C@H](N)C(=O)N[C@@H](C)C(=O)O`, the inhibition in data set [8] is 46.9%.

As for `CC(=O)N1CCC[C@H]1C(=O)N[C@@H](CCCCNC(C)=S)C(=O)N[C@@H](C)C(=O)O`, the values for the IC50 in data set [4] and in data set [5] were 31 µM and 0.37 µM, respectively.

For the compound `CC(=S)NCCCC[C@H](NC(=O)OCc1ccccc1)C(=O)Nc1ccccc1`, the inhibition in [1] is 2.5%. The IC50 was 15 µM in data set [4] and 9.9 µM in [5].

With `COC(=O)[C@H](C)NC(=O)[C@H](CCCCNC(C)=S)NC(=O)[C@H](C)NC(C)=O`, the IC50 in data set [4] was 13 µM; in [5], 1 µM.

For the compound `CSCC[C@H](NC(=O)[C@H](CC(C)C)NC(=O)[C@H](CCCCNC(C)=S)NC(=O)[C@H](CCCCN)NC(=O)[C@@H](N)Cc1cnc[nH]1)C(=O)O` (H-HK[Lys(Thioacetyl)]LM-OH), the results for the IC50 in [4] and in data set [5] were 6.3 µM and 0.31 µM, respectively.

In [1], `CC(=S)NCCCC[C@H](NC(=O)OCc1ccccc1)C(=O)Nc1ccccc1O` gave an inhibition of 1.9%. Moreover, the IC50 is 7.4 µM in data set [4] and 5.1 µM in data set [5].

On to `CC(=S)NCCCC[C@H](NC(=O)CCc1ccccc1O)C(=O)N[C@@H](C)C(=O)O`, for which, in data set [1], the inhibition was determined as 5.6%. Further, the IC50 in data set [4] was 53 µM; in data set [5] it was 1 µM.

Consider `CC(=S)NCCCC[C@H](NC(=O)[C@H](C)N)C(=O)N[C@@H](C)C(=O)O`, for which the IC50 in data set [4] was 36 µM; in [5], 0.66 µM.

In turn, `CC(=S)NCCCC[C@H](NC(=O)OCc1ccccc1)C(=O)NCC(=O)c1ccccc1` came in with an inhibition in [1] of 5.1%. The Activity result in data set [9] and in data set [10] was “Non-toxic” in each case. For the same compound, the result in data set [3], in data set [11] and in data set [12] was Active. Besides, the results for the IC50 in [4] and in data set [5] were 4.3 µM and 1.6 µM, respectively. The outcome with SH-SY5Y [7] was inactive.

In the case of `CC(=S)NCCCC[C@H](NC(=O)CCc1ccccc1F)C(=O)N[C@@H](C)C(=O)O`, the inhibition in data set [1] amounted to 16.3%. In addition, the IC50 in data set [4] amounted to 27 µM; in data set [5] it was 1.3 µM.

Consider `COC(=O)[C@H](C)NC(=O)[C@H](CCCCNC(C)=S)NC(C)=O`, for which the values for the IC50 in data set [4] and in [5] were 862 µM and 51 µM, respectively.
